Data reported in ChEMBL document CHEMBL1126260, “Thromboxane receptor antagonism combined with thromboxane synthase inhibition. 2. Synthesis and biological activity of 8-(benzenesulfonamido)-7-(3-pyridinyl)octaonic acid and related compounds” (J Med Chem, 1992).

How the values were obtained:
[1] = target: T1, Thromboxane-A synthase (Homo sapiens, UniProt P24557); test: Inhibitory activity against human Thromboxane A2 synthase
T1 sequence (P24557 whole entry): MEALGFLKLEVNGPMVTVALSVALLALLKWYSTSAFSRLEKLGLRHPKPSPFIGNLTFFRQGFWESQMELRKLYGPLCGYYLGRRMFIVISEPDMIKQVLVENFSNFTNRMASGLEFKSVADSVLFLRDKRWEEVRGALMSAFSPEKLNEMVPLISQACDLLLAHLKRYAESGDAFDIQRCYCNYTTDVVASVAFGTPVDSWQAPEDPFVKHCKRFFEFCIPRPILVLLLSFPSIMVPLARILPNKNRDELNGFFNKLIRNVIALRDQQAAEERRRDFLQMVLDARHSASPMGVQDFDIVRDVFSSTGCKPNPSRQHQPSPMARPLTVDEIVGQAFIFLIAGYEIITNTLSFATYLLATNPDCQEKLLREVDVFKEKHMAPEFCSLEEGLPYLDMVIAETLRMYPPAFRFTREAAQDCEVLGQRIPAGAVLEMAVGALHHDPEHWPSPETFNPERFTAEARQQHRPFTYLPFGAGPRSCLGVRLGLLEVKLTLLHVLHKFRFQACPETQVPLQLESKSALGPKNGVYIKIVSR
Outline: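 Human platelet microsomal preparation incubated with (14C)arachidonic acid; thromboxane synthase inhibition read as reduced TxB₂ formation; IC50.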

[2] = species on record: Homo sapiens; test: Inhibitory activity against U-46,619-induced aggregation of washed human platelets.; type: functional
Outline: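 Aspirin-treated, washed human platelets stimulated with U 46619 (stable PGH₂/TxA₂ mimic); aggregation inhibition measured; IC50.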

[3] = species on record: Homo sapiens; test: Antagonist activity against U-46,619-induced aggregation of platelet rich plasma (PRP); type: functional
Outline: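 Human platelet-rich plasma stimulated with U 46619; aggregation inhibition measured; IC50.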

[4] = species on record: Oryctolagus cuniculus; test: Antagonist activity against contraction of rabbit aortic strips; (agonist activity was observed at 10e-5-10e-7M); type: functional, Aorta
Outline: (§1)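 Thoracic aorta segments (~3 cm) from anesthetized male New Zealand rabbits (1.4–2.4 kg), cleaned of fat; 2.0 g preload, 1 h equilibration. Contraction evoked by U 46619 (3 × 10⁻⁹ M) to plateau (20 min), then washed back to baseline. IC50 from a single determination.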

[5] = Ratio of platelet rich plasma to that of washed platelets
[6] = species on record: Oryctolagus cuniculus; test: Antagonist activity against contraction of rabbit aortic strips; type: functional; conditions: Aorta; outline: as §1

SMILES | IC50 [1] [µM] | IC50 [2] [µM] | IC50 [3] [µM] | IC50 [4] | IC50 [6] [µM] | Ratio [5]
CN(CC(CCCCCC(=O)O)c1cccnc1)S(=O)(=O)c1ccc(Cl)cc1 (stereo not drawn) | > 10 | > 10 |  |  |  | 
NC(=O)CCCCCC(CNS(=O)(=O)c1ccccc1)c1cccnc1 (stereo not drawn) | > 10 | > 10 |  |  |  | 
COC(=O)CCCCCC(CNS(=O)(=O)c1ccccc1)c1cccnc1 (stereo not drawn) | > 10 | > 10 |  |  |  | 
COc1ccc(S(=O)(=O)NCC(CCCCCC(=O)O)c2cccnc2)cc1 (stereo not drawn) | 0.94 | 0.3 |  |  |  | 
Cl.O=C(O)CCCCCC(CNS(=O)(=O)c1ccc(Cl)cc1)c1cccnc1 (stereo not drawn) |  |  | 0.6 | Agonist |  | 30
O=C(O)CCCC(CNS(=O)(=O)c1ccc(Cl)cc1)c1cccnc1 (stereo not drawn) | 2 | > 10 |  |  |  | 
Cc1ccccc1S(=O)(=O)NCC(CCCCCC(=O)O)c1cccnc1 (stereo not drawn) | 0.2 | 0.38 |  |  |  | 
O=C(O)CCCCCC(CNS(=O)(=O)c1ccc(C(=O)O)cc1)c1cccnc1 (stereo not drawn) | > 10 | > 10 |  |  |  | 
O=C(O)COc1ccc(CCNS(=O)(=O)c2ccccc2)cc1 [SULOTROBAN] |  | 1.5 | 4 |  |  | 2.6

Now from value to compound, other results behind:

IC50 [1] [µM] | IC50 [2] [µM] | IC50 [3] [µM] | IC50 [4] | IC50 [6] [µM] | SMILES | Ratio [5]
0.077 | 0.08 |  |  |  | O=C(O)CCCCC(CNS(=O)(=O)c1ccc(Cl)cc1)c1cccnc1 (stereo not drawn) | 
0.12 | 0.07 |  |  |  | O=C(O)CCCCCC(CNS(=O)(=O)c1ccc([N+](=O)[O-])cc1)c1cccnc1 (stereo not drawn) | 
0.24 | 0.01 | 0.2 | Agonist |  | Cl.O=C(O)CCCCCCC(CNS(=O)(=O)c1ccc(Cl)cc1)c1cccnc1 (stereo not drawn) | 20
0.05 | 0.2 |  |  |  | Cc1ccc(S(=O)(=O)NCC(CCCCCC(=O)O)c2cccnc2)cc1 (stereo not drawn) | 
0.04 | 0.08 | 2.5 |  | 1 | Cl.O=C(O)CCCCCC(CNS(=O)(=O)c1ccc(Cl)c(Cl)c1)c1cccnc1 (stereo not drawn) | 32
0.21 | 0.25 | 2.1 |  | 0.4 | Cl.O=C(O)CCCCCC(CNS(=O)(=O)c1ccccc1)c1cccnc1 (stereo in doubt; 6) | 8.2
> 10 | 0.25 |  |  |  | O=C(O)CCCCCC(CNS(=O)(=O)c1ccccc1)c1cccnc1 (stereo in doubt; 25) | 
